What was measured:
hCD1b dimer [1] = target: T1, hCD1b dimer (Homo sapiens, UniProt P29016); assay: Direct ELISA binding of Biotinyl PE without competitor; conditions: pH 4–10 tested, Biotinyl PE 1μg/mL, overnight 37°C, no competitor
Procedure, shortened: (§1)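 Biotinyl PE (1μg/mL) was incubated overnight at 37°C with hCD1 dimer or mouse IgG1 isotype control. Incubation was in PBS adjusted with HCl or NaOH to pH 4–10, in plates coated with anti-mouse IgG Fc antibody. A well without biotinylated PE at pH 7 served as background. Assays were run in triplicate.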

hCD1d dimer [2] = target: T2, hCD1d dimer (Homo sapiens, UniProt P15813); assay: Direct ELISA binding of Biotinyl PE without competitor; conditions: Biotinyl PE 1μg/mL
T2 sequence (P15813 20-301 limits assumed): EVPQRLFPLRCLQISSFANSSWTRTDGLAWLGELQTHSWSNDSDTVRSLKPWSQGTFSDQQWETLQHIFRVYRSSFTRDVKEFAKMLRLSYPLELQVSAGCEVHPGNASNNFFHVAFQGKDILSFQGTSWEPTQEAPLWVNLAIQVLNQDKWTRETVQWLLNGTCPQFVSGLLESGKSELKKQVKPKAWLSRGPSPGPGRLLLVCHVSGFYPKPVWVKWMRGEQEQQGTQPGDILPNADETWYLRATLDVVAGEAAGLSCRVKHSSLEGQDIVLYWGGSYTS

hCD1c dimer [3] = target: T3, hCD1c dimer (Homo sapiens, UniProt P29017); assay: Direct ELISA binding of Biotinyl PE without competitor; conditions: pH 4–10 tested, Biotinyl PE 1μg/mL, overnight 37°C, no competitor
T3 sequence (P29017 18-302 limits assumed): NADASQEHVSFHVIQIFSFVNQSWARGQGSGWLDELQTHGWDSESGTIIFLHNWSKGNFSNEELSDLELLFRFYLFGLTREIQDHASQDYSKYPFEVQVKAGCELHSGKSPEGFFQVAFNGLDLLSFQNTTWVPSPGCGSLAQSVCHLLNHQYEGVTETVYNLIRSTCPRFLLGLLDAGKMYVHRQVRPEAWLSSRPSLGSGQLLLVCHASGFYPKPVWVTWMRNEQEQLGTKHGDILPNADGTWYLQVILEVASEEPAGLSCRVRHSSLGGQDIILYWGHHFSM
Procedure, shortened: as §1

mouse IgG1 = assay: Direct ELISA binding of Biotinyl PE to isotype control; conditions: specificity control
Procedure, shortened: as §1

hCD1d dimer [4] = target: T2, hCD1d dimer; assay: Competitive ELISA assay; type: binding
Procedure, shortened: (§2)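 Dimers are hCD1 α1–α3 fused to mouse IgG with β2m, expressed in J558L cells and purified on Protein G. Plates were coated overnight at 4°C with goat anti-mouse IgG Fc (10μg/mL, pH 9.6), then blocked 1 h. Dimer (5μg/mL), competitor lipid and Biotinyl PE (2μg/mL) in PBS were incubated overnight at 37°C and detected with HRP-avidin. Assays were run in triplicate. Ki = IC50/(1+[B-PE]/Kd), with Kd fitted from competitor-free Biotinyl PE titration.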

hCD1c dimer [5] = target: T3, hCD1c dimer; assay: Competitive ELISA assay; type: binding
Procedure, shortened: as §2

hCD1b dimer [6] = target: T1, hCD1b dimer; assay: Competitive ELISA assay; type: binding
Procedure, shortened: as §2

T1 sequence (P29016 18-303 limits assumed): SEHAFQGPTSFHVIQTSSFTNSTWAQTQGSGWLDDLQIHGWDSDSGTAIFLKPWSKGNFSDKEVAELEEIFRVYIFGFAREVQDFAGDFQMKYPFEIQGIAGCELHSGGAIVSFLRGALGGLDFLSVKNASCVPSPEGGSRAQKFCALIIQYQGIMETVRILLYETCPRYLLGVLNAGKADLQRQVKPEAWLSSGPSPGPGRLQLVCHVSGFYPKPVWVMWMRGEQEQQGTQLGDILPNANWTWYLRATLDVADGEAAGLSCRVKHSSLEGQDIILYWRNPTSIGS

Compound: CCCCCCCC/C=C\CCCCCCCC(=O)OC[C@H](COP(=O)(O)OCCNC(=O)CCCC[C@@H]1SC[C@@H]2NC(=O)N[C@@H]21)OC(=O)CCCCCCC/C=C\CCCCCCCC [Biotinyl PE, 1,2-Dioleoyl-sn-Glycero-3-Phosphoethanolamine-N-(Biotinyl)]
- optimal pH for binding to CD1b (hCD1b dimer [1]): 4-5
- time to reach a peak level of binding to hCD1d (hCD1d dimer [2]; 37°C, optimal condition): 8 h
- optimal pH for binding to CD1d (hCD1d dimer [2]; pH 4–10 tested, overnight 37°C, no competitor): 5-7
- optimal pH for binding to CD1c (hCD1c dimer [3]): 4-5
- binding to mouse IgG1 (isotype control) (mouse IgG1): failed to bind

Compound: CCCCCCCCCCCCCCCCCCCCCCCCCC(=O)N[C@@H](CO[C@H]1O[C@H](CO)[C@H](O)[C@H](O)[C@H]1O)[C@H](O)[C@H](O)CCCCCCCCCCCCCC [α-GalCer, α-galactosylceramide]
- Ki (hCD1d dimer [4]): 97 nM
- Ki (hCD1c dimer [5]): 1370 nM
- Ki (hCD1b dimer [6]): 2840 nM

Compound: Mycolic acid
- binding to CD1b (inhibition of Biotinyl PE binding), in words (hCD1b dimer [6]; competitive ELISA): unable to detect the binding

Reference: PMC2743114 (Journal of immunological methods, 2009)
